Data as given in ChEMBL document CHEMBL2010709, “Pinophilins A and B, inhibitors of mammalian A-, B-, and Y-family DNA polymerases and human cancer cell proliferation” (J Nat Prod, 2012).
The source made the active and inactive calls. No cut-off for these calls is given here.

What was measured:
DNA polymerase kappa [1] = target: T1, DNA polymerase kappa (Homo sapiens, UniProt Q9UBT6); experiment: Competitive inhibition of human C-terminal-His6-tagged DNA polymerase kappa expressed in Escherichia coli using dTTP as substrate by Dixon plot analysis
T1 sequence (Q9UBT6 whole entry): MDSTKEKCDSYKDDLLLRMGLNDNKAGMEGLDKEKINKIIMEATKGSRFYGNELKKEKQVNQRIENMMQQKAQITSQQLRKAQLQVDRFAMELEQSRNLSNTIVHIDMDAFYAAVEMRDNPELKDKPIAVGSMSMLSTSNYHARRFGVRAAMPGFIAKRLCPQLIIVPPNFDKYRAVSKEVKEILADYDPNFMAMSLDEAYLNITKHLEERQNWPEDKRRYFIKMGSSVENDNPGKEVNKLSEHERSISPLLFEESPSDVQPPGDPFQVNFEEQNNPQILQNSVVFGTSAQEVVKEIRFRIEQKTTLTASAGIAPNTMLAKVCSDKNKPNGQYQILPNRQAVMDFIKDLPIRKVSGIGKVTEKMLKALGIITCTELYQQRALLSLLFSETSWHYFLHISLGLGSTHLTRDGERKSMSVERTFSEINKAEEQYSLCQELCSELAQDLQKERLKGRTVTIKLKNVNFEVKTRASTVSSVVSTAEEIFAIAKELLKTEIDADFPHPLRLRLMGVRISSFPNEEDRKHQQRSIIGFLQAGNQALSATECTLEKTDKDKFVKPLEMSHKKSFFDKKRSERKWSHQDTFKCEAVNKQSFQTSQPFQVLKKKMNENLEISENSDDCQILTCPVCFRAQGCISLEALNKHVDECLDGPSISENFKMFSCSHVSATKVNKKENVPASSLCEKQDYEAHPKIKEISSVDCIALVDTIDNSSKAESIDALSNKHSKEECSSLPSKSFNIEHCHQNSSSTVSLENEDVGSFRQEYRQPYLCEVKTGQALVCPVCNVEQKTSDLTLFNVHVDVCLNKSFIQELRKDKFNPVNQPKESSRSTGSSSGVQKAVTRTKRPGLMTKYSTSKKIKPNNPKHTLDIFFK
Summary of the method: (§1)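 Kinetics ran in the standard pol assay at 37 °C for 60 min. Either poly(dA)/oligo(dT)18 (A/T = 2/1) or dTTP was varied, with inhibitor at 0, 10, 20 and 30 μM. Km and Vmax came from Lineweaver–Burk plots and Ki from Dixon plots. Pol α was purified from calf thymus by immunoaffinity chromatography.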

Bos taurus [2] = species: Bos taurus; experiment: Competitive inhibition of calf DNA polymerase alpha using dTTP as substrate up to 30 uM by Lineweaver-Burk plot analysis; summary of the method: as §1
[3] = Competitive inhibition of calf DNA polymerase alpha using dTTP as substrate by Dixon plot analysis; design: species or system Bos taurus; summary of the method: as §1
DNA polymerase kappa [4] = target: T1, DNA polymerase kappa; experiment: Non-competitive inhibition of human C-terminal-His6-tagged DNA polymerase kappa expressed in Escherichia coli using ploy(dA)/oligo(dT)18 as substrate by Dixon plot analysis; summary of the method: as §1
[5] = Non-competitive inhibition of calf DNA polymerase alpha using ploy(dA)/oligo(dT)18 as substrate by Dixon plot analysis; design: species or system Bos taurus; summary of the method: as §1
Bos taurus [6] = species: Bos taurus; experiment: Non-competitive inhibition of calf DNA polymerase alpha using ploy(dA)/oligo(dT)18 as substrate up to 30 uM by Lineweaver-Burk plot analysis; summary of the method: as §1

## C/C=C/C1=CC2=CC(=O)[C@@](C)(OC(=O)c3c(C)cc(O)cc3O)[C@@H](O)[C@@H]2CO1 [PINOPHILIN A]
DNA polymerase kappa [1]
  Ki: 9.85 µM
Bos taurus [2]
  inhibition: Active
[3]
  Ki: 9.6 µM
DNA polymerase kappa [4]
  Ki: 18.1 µM
[5]
  Ki: 13.8 µM
Bos taurus [6]
  inhibition: Active
